Consider twelve molecules from ChEMBL document CHEMBL1153965, “Inhibitors of hepatitis C virus NS3/4A: alpha-ketoamide based macrocyclic inhibitors” (Bioorg Med Chem Lett, 2009).

A short description of series [1]: Cytotoxicity against human HuH7 cells. The series is classed as cell-based, Huh-7.
Series [2] is described as follows: Inhibition of full length HCV NS3/4A protease by TRF assay. On the set-up: species or system Hepacivirus hominis.
Series [3] can be described thus: Cmax in Wistar rat at 5 mg/kg, po. The conditions noted are these: in vivo. On the set-up: dose 5 mg/kg, route oral. The series is classed as ADME, organism-based. The procedure, abridged: (§1)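 Male Wistar rats dosed orally at 5 mg/kg in PEG 400 vehicle, with plasma exposure measured. Values are geometric means from 3 animals.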
The nature of series [4]: AUC (0 to infinity) in Wistar rat plasma at 5 mg/kg, po. The class given is ADME, organism-based. On the set-up: time infinity, dose 5 mg/kg, route oral. Summed up:
as §1

Series [5] has as its system Hepatitis C virus. The series is described as follows: Antiviral activity against HCV replication infected in human HuH7 cells after 96 hrs by replicon assay in presence of 10% FCS. The class given is functional, organism-based, Hepacivirus hominis, Huh-7. Summed up:
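Compounds incubated with replicon cells at 37 °C for 96 h in medium containing 10% FCS, with inhibition of replication read out to give EC50.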
(In general: In antiviral work, replicon cells carry a viral genome segment that copies itself.)

Series [6] in a line: Drug level in Wistar rat liver at 5 mg/kg, po after 4 hrs. The note with it: read-out: Drug uptake. Also noted: dose 5 mg/kg, route oral. The series is classed as ADME, organism-based.
A short description of series [7]: Oral bioavailability in Wistar rat at 5 mg/kg. The series is classed as ADME, organism-based. The note with it: in vivo.
The subject of series [8] is Hepatitis C virus. Briefly: Antiviral activity against HCV replication infected in human HuH7 cells after 48 hrs by replicon assay in presence of 2% FCS. The note with it: Huh-7, 48 h.
Series [9] has as its system Hepatitis C virus. The series is described as follows: Antiviral activity against HCV replication infected in human HuH7 cells after 72 hrs by replicon assay in presence of 5% FCS. The conditions noted are these: Huh-7, 72 h.

Broadly, the CC50 is the concentration giving 50% cytotoxicity. A word on the Ki: it is a measure of affinity in units of concentration, obtained from inhibition or displacement. The Cmax is the maximum level reached in the sampled fluid or tissue. What is called AUC(0-inf) is total exposure, with the tail of the curve extrapolated. Lower therefore signals less exposure. As a reminder, the EC50 is the concentration that produces a half-maximal response. `C=CCNC(=O)C(=O)[C@H](CCC)NC(=O)[C@@H]1C[C@@H]2CN1C(=O)[C@H](C(C)(C)C)NC(=O)OCCCCCCc1cccc3c1CN(C3)C(=O)O2` displayed a CC50 in series [1] of more than 50000 nM. The affinity in [2], expressed as Ki, was 71 nM. The peak concentration (Cmax) in [3] was found to be 160 nM. The AUC(0-inf) in series [4] turned out to be 0.58 µM·h. Besides, the EC50 in series [5] (Hepatitis C virus, Huh-7, 96 h) amounted to 550 nM. Also, the concentration at 4 h in series [6] came to 480 nM.
With `CCC[C@H](NC(=O)[C@@H]1C[C@@H]2CN1C(=O)[C@H](C(C)(C)C)NC(=O)OCCCCCCc1cccc3c1CN(C3)C(=O)O2)C(=O)C(=O)NCc1ccccc1`, the CC50 in series [1] was more than 50000 nM. The Ki in series [2] stood at 242 nM. Moreover, the EC50 in series [5] (Hepatitis C virus, Huh-7, 96 h) turned out to be 1320 nM.
In the same order, the values of `CCC[C@H](NC(=O)[C@@H]1C[C@@H]2CN1C(=O)[C@H](C(C)(C)C)NC(=O)OCCCCCCc1cccc3c1CN(C3)C(=O)O2)C(=O)C(=O)NC(C)c1ccccc1` (stereo not given in full) are more than 50000 nM, 140 nM and more than 500 nM.
In the same order, the values of `CCC[C@H](NC(=O)[C@@H]1C[C@@H]2CN1C(=O)[C@H](C(C)(C)C)NC(=O)OCCCCCc1cccc3c1CN(C3)C(=O)O2)C(=O)C(=O)NC1CC1` are more than 50000 nM, 83 nM and 600 nM.
For the molecule `CCC(C)NC(=O)C(=O)C(CC(F)F)NC(=O)[C@@H]1C[C@@H]2CN1C(=O)[C@H](C(C)(C)C)NC(=O)OCCCCCCc1cccc3c1CN(C3)C(=O)O2` (single isomer, unassigned; diastereomer 1), the CC50 in series [1] was more than 50000 nM. In [2], this molecule yielded a Ki of 2400 nM. The EC50 in series [5] (Hepatitis C virus, Huh-7, 96 h) is more than 12500 nM.
In turn, `CCC[C@H](NC(=O)[C@@H]1C[C@@H]2CN1C(=O)[C@H](C(C)(C)C)NC(=O)OCCCCCCc1cccc3c1CN(C3)C(=O)O2)C(=O)C(=O)NC(C)CC` (stereo not given in full) had a CC50 in series [1] of more than 50000 nM. For the same molecule, in series [2], the Ki stood at 66 nM. Also, the EC50 in [5] (Hepatitis C virus, Huh-7, 96 h) amounted to 520 nM.
`CCC[C@H](NC(=O)[C@@H]1C[C@@H]2CN1C(=O)[C@H](C(C)(C)C)NC(=O)OCCCCCCc1cccc3c1CN(C3)C(=O)O2)C(=O)C(=O)NCc1ccccn1`: the CC50 in series [1] was more than 50000 nM. The molecule also returned an inhibitory constant (Ki) in series [2] of 176 nM. Also, in [5] (Hepatitis C virus, Huh-7, 96 h), the half-maximal effective concentration (EC50) amounted to 790 nM.
Molecule `CCC[C@H](NC(=O)[C@@H]1C[C@@H]2CN1C(=O)[C@H](C(C)(C)C)NC(=O)OCCCCCCc1cccc3c1CN(C3)C(=O)O2)C(=O)C(=O)NC1CCCC1` registered a 50% cytotoxic concentration (CC50) in series [1] of more than 50000 nM. The affinity in [2], expressed as Ki, was 78 nM. In addition, in series [5] (Hepatitis C virus, Huh-7, 96 h), the EC50 is 1050 nM.
A word on the bioavailability: it is the share of a dose that reaches the circulation, judged against a reference dose that is usually intravenous. `CCC[C@H](NC(=O)[C@@H]1[C@H]2CCC[C@H]2CN1C(=O)[C@@H](NC(=O)[C@@H](NC(=O)c1cnccn1)C1CCCCC1)C(C)(C)C)C(=O)C(=O)NC1CC1` [TELAPREVIR] returned a half-maximal cytotoxic concentration (CC50) in series [1] of more than 50000 nM. In addition, the affinity in series [2], expressed as Ki, was 110 nM. The bioavailability in series [7] is 34.8%. Also, the area under the curve AUC(0-inf) in series [4] came to 1.54 µM·h. Moreover, the concentration for a half-maximal effect (EC50) was 1600 nM in series [5] (Hepatitis C virus, Huh-7, 96 h) and 354 nM in [8]. Besides, the concentration at 4 h in [6] was found to be 810 nM.
As to `CCC[C@H](NC(=O)[C@@H]1C[C@@H]2CN1C(=O)[C@H](C(C)(C)C)NC(=O)OCCCCCCc1cccc3c1CN(C3)C(=O)O2)C(=O)C(=O)NC1CCC1`, the 50% cytotoxic concentration (CC50) in series [1] was more than 50000 nM. Besides, in series [2], affinity was put at a Ki of 140 nM. Besides, in series [5] (Hepatitis C virus, Huh-7, 96 h), the EC50 came to 940 nM.
Turning to `CCC(C)NC(=O)C(=O)C(CC(F)F)NC(=O)[C@@H]1C[C@@H]2CN1C(=O)[C@H](C(C)(C)C)NC(=O)OCCCCCCc1cccc3c1CN(C3)C(=O)O2` (single isomer, unassigned; diastereomer 2), the inhibition constant (Ki) in series [2] is more than 2900 nM. For the same molecule, the EC50 in series [5] (huh-7) was more than 6250 nM.
`CC(C)(C)NC(=O)N[C@H](C(=O)N1C[C@H]2[C@@H]([C@H]1C(=O)NC(CC1CCC1)C(=O)C(N)=O)C2(C)C)C(C)(C)C` (stereo not given in full) [BOCEPREVIR] registered a cytotoxic concentration (CC50) in [1] of more than 50000 nM. For the same molecule, the Ki in [2] was determined as 35 nM. For the same molecule, the peak concentration (Cmax) in [3] came to 130 nM. The bioavailability in [7] was found to be 3.5%. In [4], this molecule showed an area under the curve AUC(0-inf) of 0.21 µM·h. Besides, the EC50 in series [9] worked out at 200 nM.
